In ChEMBL document CHEMBL1124115, “Synthesis and biological activity of CCK26-33-related analogues modified in position 31” (J Med Chem, 1988):
Square brackets hold non-standard residues; d marks the D form. Peptide text beside a SMILES is read from it. * marks the point of attachment. sY = N[C@@H](Cc1ccc(OS(=O)(=O)O)cc1)C(=O)O; Nle = CCCC[C@H](N)C(=O)O; Boc = CC(C)(C)OC(=O)*

Tests used:
[1] = organism: Cavia porcellus; assay: Agonist activity by measuring the ability to stimulate the contraction of the isolated guinea pig ileum.; format: functional
[2] = organism: Cavia porcellus; assay: Agonist activity by measuring the effect on amylase secretion from guinea pig acini.; format: functional
[3] = organism: Cavia porcellus; assay: Potency in displacing [3H]Boc(Nle28,Nle31)-CCk27-33 from guinea pig pancreatic acini.; format: functional
Summary of the method: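 Radioligand binding on guinea pig pancreatic acini with [3H]Boc(Nle28,Nle31)-CCK27-33 at 0.5 nM (KD = 1 nM). Values are mean ± SEM of three separate experiments, each run in triplicate.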

[4] = organism: Mus musculus; assay: Potency in displacing [3H]propionyl-CCK-8 from mouse brain membranes.; format: functional
Summary of the method: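 Displacement of [3H]propionyl-CCK8 at 0.4 nM (KD = 0.2 nM) from brain tissue. Data are mean ± SEM of three independent experiments, each in triplicate.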

[5] = molecular target: T1, Cholecystokinin receptor (Mus musculus, UniProt O08786+P56481); assay: Potency in displacing [3H]propionyl-Cholecystokinin from mouse brain membranes.
T1 sequence (O08786 whole entry): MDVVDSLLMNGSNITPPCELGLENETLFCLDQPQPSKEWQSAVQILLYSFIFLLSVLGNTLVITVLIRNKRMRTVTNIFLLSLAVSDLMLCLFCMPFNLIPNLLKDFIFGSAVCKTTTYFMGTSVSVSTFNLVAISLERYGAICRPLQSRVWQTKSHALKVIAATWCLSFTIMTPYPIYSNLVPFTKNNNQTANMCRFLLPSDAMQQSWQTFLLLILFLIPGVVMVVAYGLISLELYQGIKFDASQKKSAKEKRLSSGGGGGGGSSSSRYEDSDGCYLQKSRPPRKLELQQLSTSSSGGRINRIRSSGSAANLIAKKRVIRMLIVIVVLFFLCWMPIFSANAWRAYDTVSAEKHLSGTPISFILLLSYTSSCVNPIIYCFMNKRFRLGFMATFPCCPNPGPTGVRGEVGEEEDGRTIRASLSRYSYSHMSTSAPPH
T1 sequence (P56481 whole entry): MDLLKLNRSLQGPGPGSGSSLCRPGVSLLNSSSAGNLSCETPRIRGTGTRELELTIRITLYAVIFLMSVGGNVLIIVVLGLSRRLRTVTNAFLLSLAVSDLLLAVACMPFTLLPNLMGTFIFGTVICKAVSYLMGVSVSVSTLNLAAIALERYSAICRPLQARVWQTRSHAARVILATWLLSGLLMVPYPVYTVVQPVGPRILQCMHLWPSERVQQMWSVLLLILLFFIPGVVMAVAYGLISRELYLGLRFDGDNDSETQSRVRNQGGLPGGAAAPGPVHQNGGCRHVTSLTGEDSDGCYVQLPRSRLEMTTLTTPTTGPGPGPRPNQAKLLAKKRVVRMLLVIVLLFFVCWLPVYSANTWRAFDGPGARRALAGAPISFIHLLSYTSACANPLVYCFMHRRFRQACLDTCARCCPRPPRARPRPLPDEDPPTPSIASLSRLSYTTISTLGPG
Summary of the method: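 Competition binding on brain membranes against [³H]propionyl-CCK₈ used at 0.4 nM (K_D = 0.2 nM). Values are mean ± SEM of three separate experiments, each run in triplicate.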

Compound	EC50 [1]	EC50 [2]	Ki [3]	Ki [4]	Ki [5]
CCCC[C@H](NC(=O)[C@H](Cc1ccc(OS(=O)(=O)O)cc1)NC(=O)OC(C)(C)C)C(=O)NCC(=O)N[C@@H](Cc1c[nH]c2ccccc12)C(=O)N[C@H](CCCN)C(=O)N[C@@H](CC(=O)O)C(=O)N[C@@H](Cc1ccccc1)C(N)=O	190 nM	22 nM	390 nM	110 nM	–
CCCC[C@H](NC(=O)[C@H](Cc1ccc(OS(=O)(=O)O)cc1)NC(=O)OC(C)(C)C)C(=O)NCC(=O)N[C@@H](Cc1c[nH]c2ccccc12)C(=O)N[C@@H](C)C(=O)N[C@@H](CC(=O)O)C(=O)N[C@@H](Cc1ccccc1)C(N)=O (Boc-[sY][Nle]GWADF-NH2)	110 nM	25 nM	1100 nM	14 nM	–
CCCC[C@H](NC(=O)[C@H](Cc1ccc(OS(=O)(=O)O)cc1)NC(=O)OC(C)(C)C)C(=O)NCC(=O)N[C@@H](Cc1c[nH]c2ccccc12)C(=O)N[C@@H](CCC(=O)O)C(=O)N[C@@H](CC(=O)O)C(=O)N[C@@H](Cc1ccccc1)C(N)=O (Boc-[sY][Nle]GWEDF-NH2)	> 1000 nM	> 10000 nM	> 10000 nM	> 10000 nM	–
CCCC[C@H](NC(=O)[C@H](Cc1ccc(OS(=O)(=O)O)cc1)NC(=O)OC(C)(C)C)C(=O)NCC(=O)N[C@@H](Cc1c[nH]c2ccccc12)C(=O)N[C@@H](Cc1ccccc1)C(=O)N[C@@H](CC(=O)O)C(=O)N[C@@H](Cc1ccccc1)C(N)=O (Boc-[sY][Nle]GWFDF-NH2)	11 nM	3.4 nM	220 nM	3.7 nM	–
CCCC[C@H](NC(=O)[C@H](Cc1ccc(OS(=O)(=O)O)cc1)NC(=O)OC(C)(C)C)C(=O)NCC(=O)N[C@@H](Cc1c[nH]c2ccccc12)C(=O)N[C@@H](CCCC)C(=O)N[C@@H](CC(=O)O)C(=O)N[C@@H](Cc1ccccc1)C(N)=O (Boc-[sY][Nle]GW[Nle]DF-NH2)	0.4 nM	0.16 nM	2.9 nM	0.13 nM	–
CSCC[C@H](NC(=O)[C@H](Cc1ccc(OS(=O)(=O)O)cc1)NC(=O)[C@@H](N)CC(=O)O)C(=O)NCC(=O)N[C@@H](Cc1c[nH]c2ccccc12)C(=O)N[C@@H](CCSC)C(=O)N[C@@H](CC(=O)O)C(=O)N[C@@H](Cc1ccccc1)C(N)=O [SINCALIDE]	0.7 nM	0.13 nM	2.5 nM	–	0.3 nM
